Screening results deposited in PubChem by Broad Institute.
CaV13 FRET inh = Primary screen for inhibitors of IQ motif and Ca2+-dependent inactivation inhibitor domain binding in CACNA1D, Förster resonance energy transfer in living cells, …. HEK cells, CFP/YFP FRET ICDI-IQ, plate reader, 10 min; percent FRET-ratio fall versus neutral wells. inhibition, % at 12.3 µM. actives 0.098% (n = 340,000). AID 743397;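 active = mean replicate inhibition of at least 30% and at least 1% of replicates passing that level; inconclusive = only one of the two criteria is met; inactive = neither criterion is met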
SIRT5 block = blocks human SIRT5 desuccinylation of peptide; Q9NXA8; Purified SirT5, succinyl-peptide AMC, trypsin-coupled fluorescence; inhibition, % at 15 µM; actives 1.1% (n = 330,000); in the data active = inhibition above about 15%; inconclusive = no clear call, values can overlap the other calls
Target sequence (Q9NXA8 whole entry, looked up): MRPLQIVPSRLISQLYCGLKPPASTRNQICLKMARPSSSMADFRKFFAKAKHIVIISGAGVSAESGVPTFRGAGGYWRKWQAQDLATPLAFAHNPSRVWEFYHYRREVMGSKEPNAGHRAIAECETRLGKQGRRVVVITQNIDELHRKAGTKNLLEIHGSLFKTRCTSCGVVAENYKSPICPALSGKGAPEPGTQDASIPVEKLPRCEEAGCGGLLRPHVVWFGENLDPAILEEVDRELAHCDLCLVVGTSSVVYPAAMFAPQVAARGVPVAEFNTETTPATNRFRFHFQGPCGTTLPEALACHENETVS
DENV2 CPE rescue = protects cells from dengue virus 2 cytopathic effect | DENV2-infected cells, cytopathic effect rescue, plate reader | CPE inhibition, % at 9.99 µM | actives 1.7% (n = 350,000) | AID 651640; in the data active = CPE inhibition above about 20%, passing the limit was not always enough; inconclusive = no clear call, values can overlap the other calls; tested in BHK-21 cells
S100A4 MyoIIA = inhibitors of human S100A4 binding to myosin IIA peptide. S100A4/TAMRA-MyoIIA peptide fluorescence polarization. P26447. actives 0.14% (n = 360,000). inhibition, % at 10.7 µM. AID 652163;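 active = mean inhibition of at least 70% across replicates, with every replicate also reaching that level; inconclusive = mean inhibition reaches 70% but some replicates fall short; inactive = mean inhibition below 70%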
Target sequence (P26447 whole entry, looked up): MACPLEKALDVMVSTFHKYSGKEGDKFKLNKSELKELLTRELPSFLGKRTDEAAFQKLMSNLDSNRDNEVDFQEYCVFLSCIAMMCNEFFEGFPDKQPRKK
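Material: S100A4 monomer (human). Medium: Calcium-containing HEPES buffer, pH 7.2. Probe or stimulus: labelled myosin peptide probe, 5 nM. Compound dosing: one concentration per compound. Timing: polarization read 5 min after assay mix addition, stable 5–60 min. Benchmarks: DMSO as neutral control, TFP as positive control.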
MLL AF4-AF9 inh = inhibitors of human MLL-AF4/AF9 interaction. P42568. AID 651704. inhibition, % at 10 µM. AlphaScreen, biotin-AF4 peptide binding to FLAG-AF9. actives 0.47% (n = 350,000);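 active = every replicate reaching a set inhibition limit, whatever the replicate mean, cut at about 25% in these data; inconclusive = mean inhibition reaches that limit but some replicates miss it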
Numbers stand for hits; 0 = inactive; ? = inconclusive; - = no result given; + = active, no number. The list is not random: actives were taken first. Their share in the collection is about 2.7%.

SMILES	CaV13 FRET inh	SIRT5 block	DENV2 CPE rescue	S100A4 MyoIIA	MLL AF4-AF9 inh
COc1ccc(S(=O)(=O)Nc2ccc3c(c2)C(=O)N([C@H](C)CO)C[C@H](C)[C@@H](CN(C)S(=O)(=O)c2cccs2)OCCCC[C@H](C)O3)cc1	-	0	0	0	0
CCCCn1c(N)c(N(CCC(C)C)C(=O)C2CC(=O)N(c3ccccc3OCC)C2)c(=O)[nH]c1=O (configuration not stated)	0	0	66	0	0
CCc1ccc(OCC(O)CN2CCC(CN3C(=O)c4cccc5cccc(c45)C3=O)CC2)cc1 (configuration not stated)	0	-	-	-	-
C[C@H](CO)N1C[C@H](C)[C@@H](CN(C)S(=O)(=O)c2ccccc2)OCCCC[C@H](C)Oc2ccc(NC(=O)Nc3ccc(F)cc3)cc2C1=O	-	0	52.2	0	0
O=C1Cc2cc(S(=O)(=O)N3CCNCC3)ccc2N1	0	-	34	0	0
CC1(C(=O)Nc2ccc3c(c2)OCCO3)CCC(=O)N1CC(F)(F)F (configuration not stated)	0	0	0	0	0
COCC(=O)N1CCCCN2[C@@H](CO)[C@H](c3ccc(C#Cc4cccnc4)cc3)[C@@H]2C1	-	0	0	0	0
CCOC=C1SC(=S)N(c2ccccc2OC)C1=O	0	0	0	127	0
Cc1noc(C)c1NC(=O)N(C)C[C@@H]1Oc2ccc(NC(=O)NC3CCCCC3)cc2CC(=O)N([C@H](C)CO)C[C@H]1C	-	0	32	0	0
COc1ccc(CN(C)C[C@H]2Oc3c(NC(=O)c4ccc(-c5nccs5)cc4)cccc3C(=O)N([C@@H](C)CO)C[C@@H]2C)cc1	-	24	22	0	0
Cc1noc(C)c1S(=O)(=O)N(C)C[C@@H]1OCCCC[C@@H](C)Oc2ccc(NS(=O)(=O)c3ccc(Cl)cc3)cc2C(=O)N([C@H](C)CO)C[C@H]1C	-	0	31	0	0
CCC(=O)N1CC2(CCN(Cc3ccccc3Cl)CC2)c2c([nH]c3cc(OC)ccc23)[C@H]1CO	-	0	0	0	0
O=C(C1=NN(c2ccccc2)C2C(=O)N(c3ccccc3)C(=O)C12)c1ccccc1 (configuration not stated)	+	0	0	0	0
C[C@H](CO)N1C[C@H](C)[C@H](CN(C)S(=O)(=O)c2ccc([N+](=O)[O-])cc2)OCc2ccccc2-c2c(n(C)c3ccccc23)C1=O	-	0	0	0	0
C/C=C/c1ccc([C@H]2[C@@H](CO)N(CCC(F)(F)F)C23CN(C(=O)CC2CC2)C3)cc1	-	0	65	0	0
C[C@@H]1CN([C@@H](C)CO)C(=O)c2cccc(NC(=O)c3nc4ccccc4s3)c2O[C@H]1CN(C)Cc1ccncc1	-	0	0	0	0
C[C@@H]1CN([C@@H](C)CO)C(=O)Cc2cc(NC(=O)C3CC3)ccc2O[C@H]1CN(C)S(=O)(=O)c1ccc(Cl)cc1	-	0	70	0	0
CC(C)(C)NC(=O)C(c1ccncc1)n1c(=O)c(-c2ccco2)nc2ccccc21 (configuration not stated)	0	0	31	0	-
O=C(N[C@H]1CC[C@@H](CCNS(=O)(=O)c2ccc(F)cc2)O[C@@H]1CO)C1CCC1	-	18	0	0	0
CO[C@H]1CN(C)C(=O)c2cc(NC(=O)Nc3ccccc3F)ccc2OC[C@H](C)N(C(C)=O)C[C@H]1C	-	0	21.4	0	0
O=C(Nc1ccc(F)cc1)N1C[C@@H]2[C@H](c3ccccc31)[C@H](CO)N2C(=O)c1cccnc1	-	0	0	0	0
O=C(Nc1ccc2c(c1)OCO2)N[C@H]1CC[C@H](CCNC(=O)C2CC2)O[C@@H]1CO	-	31	0	0	0
C[C@@H]1CN([C@H](C)CO)C(=O)c2cc(NS(=O)(=O)c3ccc(Cl)cc3)ccc2O[C@H]1CN(C)S(=O)(=O)c1ccc(Cl)cc1	-	0	0	0	0
C[C@@H]1CCCCO[C@H](CN(C)Cc2ccc(C(F)(F)F)cc2)[C@H](C)CN([C@H](C)CO)C(=O)c2cc(N(C)C)ccc2O1	-	0	0	0	35
O=C(NCc1ccccc1Cl)NCc1ccccc1Cl	0	0	0	0	32
SMILES	CaV13 FRET inh	SIRT5 block	DENV2 CPE rescue	S100A4 MyoIIA	MLL AF4-AF9 inh
CCC(=O)c1cn(CC(=O)Nc2cccc(C)c2C)c2ccccc12	0	0	0	0	0
CO[C@H]1CN(C)C(=O)c2cc(NS(=O)(=O)c3cccc(F)c3)ccc2OC[C@H](C)N(Cc2cc(F)ccc2F)C[C@H]1C	-	0	0	0	0
COc1ccc(NC(=O)N(C)C[C@H]2Oc3ccc(NC(=O)C4CC4)cc3CC(=O)N([C@H](C)CO)C[C@@H]2C)cc1	-	0	24	0	0
C[C@@H]1CCCCO[C@@H](CN(C)C(=O)Nc2cccc3ccccc23)[C@@H](C)CN([C@H](C)CO)C(=O)c2cc(NS(=O)(=O)c3ccc(Cl)cc3)ccc2O1	-	0	0	0	0
CCCOc1ccc(C(=O)Nc2ccc(CN3CCOCC3)cc2)cc1	0	0	0	0	0
COc1cc(S(=O)(=O)NCc2ccncc2)c(OC)cc1Br	0	0	28	0	0
COc1cccc(C(=O)c2c(-c3ccccc3)ncc3cc(OC)c(OC)cc23)c1	0	0	27	0	0
O=C(NCc1cccnc1)c1ccc(Cl)c(S(=O)(=O)N2CCCCCC2)c1	0	0	0	0	0
CCCN(C)C[C@@H]1Oc2cc(-c3cccnc3)ccc2S(=O)(=O)N([C@H](C)CO)C[C@@H]1C	-	0	?	0	0
Cc1ccc(CNS(=O)(=O)CCNC(=O)c2ccc3c(c2)OCO3)cc1	0	0	0	0	0
CCCc1cn(CC[C@@H]2CC[C@@H](NC(=O)Nc3ccc4c(c3)OCO4)[C@@H](CO)O2)nn1	-	0	0	0	0
CCCNC(=O)C[C@@H]1CC[C@H]2[C@@H](COc3ccc(NC(=O)c4ccc5c(c4)OCO5)cc3C(=O)N2C)O1	-	0	0	0	0
COc1ccccc1NC(=O)CCCCC(=O)Nc1ccccc1OC	0	16	0	0	0
C[C@@H]1CCCCO[C@H](CN(C)C(=O)Nc2cccc3ccccc23)[C@H](C)CN([C@H](C)CO)C(=O)c2cc(NS(=O)(=O)c3ccc(Cl)cc3)ccc2O1	-	0	58	0	0
C[C@H](CO)N1C[C@H](C)[C@H](CN(C)C(=O)Nc2ccccc2)OCc2cn(nn2)CCCC1=O	-	0	0	0	0
CNC[C@H]1Oc2c(NS(=O)(=O)c3ccc(F)cc3)cccc2C(=O)N([C@H](C)CO)C[C@@H]1C	0	-	0	0	-
COc1ccc(OC)c(NC2c3ncccc3C(=O)N2Cc2ccco2)c1 (configuration not stated)	0	16.0	0	0	0
Oc1ccc(CN2CCC(Cc3ccccc3)CC2)c2cccnc12	0	0	0	0	76
Cc1ccc(NC(=S)NC(C)CCc2ccccc2)cc1C (configuration not stated)	0	-	0	0	0
O=C(NCCc1ccccc1)[C@H]1[C@H](CO)[C@H]2Cn3c(cccc3=O)[C@H]2N1Cc1ccccc1	-	0	0	0	0
Cc1noc(C)c1NC(=O)Nc1ccc2c(c1)C(=O)N([C@@H](C)CO)C[C@@H](C)[C@@H](CN(C)C(=O)CCCN(C)C)OCCCC[C@@H](C)O2	-	0	0	0	0
C/C(N)=C(/C#N)C(=O)CSc1nnc(Nc2ccccc2C)s1	0	-	-	-	-
C[C@@H]1CN([C@H](C)CO)C(=O)c2cc(C3=CCCCC3)cnc2O[C@@H]1CN(C)C(=O)CN1CCOCC1	-	0	0	0	0
Cc1noc(C)c1NC(=O)N(C)C[C@@H]1OCCCC[C@H](C)Oc2ccc(NC(=O)NC(C)C)cc2C(=O)N([C@H](C)CO)C[C@@H]1C	-	0	0	0	0
CN(C)CC(=O)NC[C@H]1N[C@@H](CO)[C@H]1c1ccc(-c2cccc(C#N)c2)cc1	-	0	25	0	0
